{"data": "Measured values pooled from the literature", "target": "Serine/threonine-protein kinase BRSK1 (BRSK1, Homo sapiens, UniProt Q8TDC3)", "One construct used (Q8TDC3 1-778)": "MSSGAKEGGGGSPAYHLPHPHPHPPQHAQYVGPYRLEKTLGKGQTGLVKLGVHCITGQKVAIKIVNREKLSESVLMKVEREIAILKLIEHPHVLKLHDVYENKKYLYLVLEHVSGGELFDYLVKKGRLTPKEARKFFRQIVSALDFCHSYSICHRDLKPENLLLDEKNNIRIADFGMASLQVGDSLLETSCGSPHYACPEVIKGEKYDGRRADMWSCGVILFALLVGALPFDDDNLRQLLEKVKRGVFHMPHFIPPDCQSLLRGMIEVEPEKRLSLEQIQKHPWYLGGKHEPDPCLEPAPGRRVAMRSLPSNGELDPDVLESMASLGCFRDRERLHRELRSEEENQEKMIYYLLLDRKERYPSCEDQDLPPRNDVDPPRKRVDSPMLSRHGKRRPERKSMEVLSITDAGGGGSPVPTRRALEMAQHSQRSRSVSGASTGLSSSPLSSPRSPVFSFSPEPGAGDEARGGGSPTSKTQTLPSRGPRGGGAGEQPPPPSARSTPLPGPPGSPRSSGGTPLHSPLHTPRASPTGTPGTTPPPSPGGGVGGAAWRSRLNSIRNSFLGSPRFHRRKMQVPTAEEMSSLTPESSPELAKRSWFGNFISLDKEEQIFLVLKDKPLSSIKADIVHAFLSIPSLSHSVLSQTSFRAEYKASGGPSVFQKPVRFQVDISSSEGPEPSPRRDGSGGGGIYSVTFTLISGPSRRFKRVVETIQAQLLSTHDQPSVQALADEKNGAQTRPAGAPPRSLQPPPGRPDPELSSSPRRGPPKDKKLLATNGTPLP", "note": "Protocols differ between the studies behind these lines."}
{"read-out": "binding", "concentration": "1 µM", "remaining binding [%]": 87, "SMILES": "CN(C)c1ncc(F)c(-c2cnn3ncccc23)n1"}
{"read-out": "cell-free assay", "technique": "competition with immobilised ligand", "concentration": "0.1 µM", "remaining binding [%]": 100, "SMILES": "CC(C)CC(=O)N1CCc2nc(-c3ccc(Br)cc3)nc(N(C)Cc3ccccc3)c2C1"}
{"read-out": "binding", "concentration": "1 µM", "remaining binding [%]": 98, "SMILES": "COc1ccnn2ncc(-c3ccnc(N(C)C)n3)c12"}
{"read-out": "binding", "technique": "competition with immobilised ligand", "concentration": "1 µM", "remaining binding [%]": 32, "SMILES": "O=C(c1ccc(Nc2ncc(Cl)c(-c3cc4ccccc4s3)n2)cc1)N1CCC(N2CCCC2)CC1"}
{"read-out": "binding", "concentration": "1 µM", "remaining binding [%]": 93, "SMILES": "C[C@@H]1CCN(c2nccc(-c3cnn4ncccc34)n2)C1"}
{"read-out": "binding", "technique": "competition with immobilised ligand", "concentration": "1 µM", "remaining binding [%]": 70, "SMILES": "O=C(NCCCN1CCOCC1)c1ccc(Nc2nccc(-c3cc4ccccc4s3)n2)cc1"}
{"read-out": "cell-free assay", "technique": "competition with immobilised ligand", "concentration": "0.1 µM", "remaining binding [%]": 96, "SMILES": "Cc1c[nH]c2nccc(Oc3c(F)cc(Nc4cc(Cl)nc(N)n4)cc3F)c12"}
{"read-out": "binding", "technique": "competition with immobilised ligand", "concentration": "1 µM", "remaining binding [%]": 75, "SMILES": "O=C(NCCCN1CCOCC1)c1ccc(Nc2ncc(Cl)c(-c3ccc(Cl)s3)n2)cc1"}
{"read-out": "binding", "technique": "competition with immobilised ligand", "concentration": "0.1 µM", "remaining binding [%]": 93, "SMILES": "C[C@@H](c1ccc(-n2cnc3c(N)ncnc32)cc1)N1CCc2nn(C)c(Cc3ccccc3)c2C1=O"}
{"read-out": "cell-free assay", "technique": "competition with immobilised ligand", "concentration": "1 µM", "remaining binding [%]": 87, "SMILES": "N#CC1(c2ccccn2)CCN(Cc2cc(C(=O)N3CCCC3)c(=O)n3ccccc23)CC1"}
{"read-out": "cell-free assay", "technique": "competition with immobilised ligand", "concentration": "5 µM", "remaining binding [%]": 89, "SMILES": "COc1ncc2cc3ccccc3nc2c1C#N"}
{"read-out": "cell-free assay", "technique": "competition with immobilised ligand", "concentration": "1 µM", "remaining binding [%]": 100, "SMILES": "Cc1nccc(COC(=O)N2C[C@@H]3[C@@H](CNC(=O)c4ccc5[nH]nnc5c4)[C@@H]3C2)n1"}
{"read-out": "binding", "concentration": "1 µM", "remaining binding [%]": 100, "SMILES": "CN(C)c1nccc(-c2cnc3ncccn23)n1"}
{"read-out": "cell-free assay", "technique": "competition with immobilised ligand", "concentration": "1 µM", "remaining binding [%]": 81, "SMILES": "COc1cc(-c2cn(C3CCc4ccccc4N(CC(F)(F)F)C3=O)nn2)ccc1-n1ccc(C)n1 (stereo not shown)"}
{"read-out": "binding", "technique": "competition with immobilised ligand", "concentration": "10 µM", "remaining binding [%]": 84, "SMILES": "c1cncc(-c2cccc(Nc3nccc(NC4CCCCC4)n3)c2)c1"}
{"read-out": "binding", "technique": "competition with immobilised ligand", "concentration": "1 µM", "remaining binding [%]": 100, "SMILES": "C=CC(=O)N1CCC(C(=O)NCC(=O)N2CCN(c3nc(-c4cnc(N)nc4C(F)F)nc(N4CCOCC4)n3)CC2)CC1"}
{"read-out": "binding", "concentration": "1 µM", "remaining binding [%]": 82, "SMILES": "c1cnn2ncc(-c3ccnc(N4CCC45COC5)n3)c2c1"}
{"read-out": "binding", "technique": "competition with immobilised ligand", "concentration": "1 µM", "remaining binding [%]": 100, "SMILES": "COc1cnc(Nc2cccc(S(N)(=O)=O)c2)nc1N1CCN(c2ccccc2)C(=O)C1"}
{"read-out": "binding", "concentration": "1 µM", "remaining binding [%]": 81, "SMILES": "N[C@H]1CCN(c2nccc(-c3cnn4ncccc34)n2)C1"}
{"read-out": "cell-free assay", "technique": "competition with immobilised ligand", "concentration": "1 µM", "remaining binding [%]": 68, "SMILES": "C[C@H](c1cccc(C#N)c1)n1cc(Cl)cc(C(N)=O)c1=N"}
{"read-out": "binding", "concentration": "1 µM", "remaining binding [%]": 100, "SMILES": "CN(C)c1nccc(-c2cnn3ncccc23)n1"}
{"read-out": "binding", "technique": "competition with immobilised ligand", "concentration": "1 µM", "remaining binding [%]": 100, "SMILES": "O=C(NCC1CCOCC1)c1n[nH]cc1NC(=O)c1c(F)cccc1F"}
